Bioassay records (PubChem BioAssay)
This is a sample that favours compounds with a hit; in the whole collection about 1.9% have one here.
TDP2 inh = blocks human TDP2 phosphodiesterase activity. recombinant TDP2, T5PNP hydrolysis, p-nitrophenol absorbance 415 nm. inhibition, % at 12.8 µM. hit rate 0.34% among 370,000. AID 720702;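 active = inhibition above the mean of all tested compounds plus 3 SD, set per campaign, cut at about 25% in these data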;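 note: 0% = DMSO with enzyme and 100% = buffer with substrate but no TDP2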
Target sequence (O95551 whole entry, looked up): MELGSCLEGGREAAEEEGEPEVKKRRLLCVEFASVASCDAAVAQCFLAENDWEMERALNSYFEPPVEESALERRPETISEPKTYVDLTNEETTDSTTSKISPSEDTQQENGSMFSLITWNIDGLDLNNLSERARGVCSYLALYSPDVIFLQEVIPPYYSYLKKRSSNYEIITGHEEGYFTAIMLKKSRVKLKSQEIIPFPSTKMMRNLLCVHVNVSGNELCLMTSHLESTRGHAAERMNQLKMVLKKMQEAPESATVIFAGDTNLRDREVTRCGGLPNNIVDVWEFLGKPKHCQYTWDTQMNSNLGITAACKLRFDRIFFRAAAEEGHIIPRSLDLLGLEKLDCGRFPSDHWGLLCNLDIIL
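Assay system: recombinant human TDP2 / Reagent: T5PNP substrate at 5 mM, a TopII-DNA adduct mimic / Measured by: epi absorbance from released p-nitrophenol / Evaluation: % inhibition relative to enzyme-containing and enzyme-free wells / Control set: enzyme-free and DMSO wells / Replicates: each compound tested once, singlicate / Schedule: enzyme reaction with compound for 2 h at 37 °C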
LEDGF integ inh = blocks HIV-1 LEDGF/p75-dependent DNA integration. AID 743269. inhibition, % at 3.7 µM. TR-FRET IN-LEDGF/p75 DNA integration, Eu/Cy5. hit rate 0.64% among 370,000;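 active = inhibition above the screen-wide mean plus 3 SD, cut at about 13% in these data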;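 note: signal is the Cy5 over europium emission ratio at 671 and 618 nm; 0% = plate median of compound wells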
MBD2 inh = inhibitors of human MBD2 binding to methylated oligonucleotide. AID 686964. inhibition, % at 4.4 µM. hit rate 0.31% among 370,000. TR-FRET; in the data active = inhibition above about 13%
NSD2 HMT inh = inhibitors of human histone methyltransferase NSD2 | O96028 | NSD2 peptide methylation, AlphaScreen, 120 min | inhibition, % at 12.5 µM | hit rate 0.54% among 310,000 | AID 743445; in the data active = inhibition above about 50%
CASP6 VEID inh = blocks human caspase-6 cleavage activity; hit rate 0.53% among 350,000; P55212; purified caspase-6, Z-VEID-R110 cleavage fluorescence; inhibition, % at 12.5 µM;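 active = mean inhibition across replicates at least about 35%, with every replicate also reaching that limit, limit read from the data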;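 note: 0% = median of neutral control wells and 100% = no fluorescence left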
UHRF1 binding = UHRF1 methyl-DNA binding inhibition | UHRF1 binding to methylated oligo, TR-FRET | AID 687016 | Q96T88 | hit rate 0.75% among 370,000 | inhibition, % at 4.4 µM; in the data active = inhibition above about 21%;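 note: UHRF1 SRA domain binding a hemimethylated CpG hairpin DNA probe; 0% = median of test compound wells and 100% = reference inhibitor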
* marks the source's active call; other numbers are inactive results; x = not tested or not shown.

SMILES	TDP2 inh	LEDGF integ inh	MBD2 inh	NSD2 HMT inh	CASP6 VEID inh	UHRF1 binding
CNC(=O)CSc1nnc(-c2cc(C)cc(C)c2)o1	2.8	0.2	-6.6	-0.5	1.2	67.4*
COCCNC(=O)C(c1ccc(F)cc1)N(C(=O)CCC(=O)Nc1nccs1)c1ccc(C)cc1 (stereo not drawn)	-11.0	4.2	-1.2	-2.6	3.4	20.8*
CN(C)c1ccc(Cc2cc3c(O)ccc(O)c3cc(Cc3ccc(N(C)C)cc3)c2=O)cc1	10.3	63.5*	35.3*	x	-1.3	51.3*
Cc1ccc(C)c(OCCn2nnc3ccccc32)c1	13.1	2.9	4.2	-2.1	-2.7	-1.7
CN1C(=O)c2cc(NC(=O)c3cnccn3)ccc2OC[C@@H]2O[C@@H](CC(=O)O)CC[C@@H]21	x	x	x	x	-0.2	x
O=C(Nc1ccc(NC(=O)C2CC2)cc1)c1cccs1	0.7	2.0	0.3	-2.5	59.2*	-2.5
COc1ccccc1NC(=O)CN1CCN(C(=O)c2ccco2)CC1	-6.0	0.7	0.2	-1.9	x	26.6*
CC(=O)Oc1cc(C(=O)OCC(=O)NC23CC4CC(CC(C4)C2)C3)cc(OC(C)=O)c1OC(C)=O	0.8	43.6*	8.2	x	41.3*	14.6
COc1ccc(-c2ccc([C@H]3[C@@H](C#N)N(C(=O)C4CC4)[C@H]3CO)cc2)cc1	x	x	x	x	-1.9	x
O=C1ON=C(c2ccccc2)/C1=C\c1ccco1	-3.9	11.8	2.8	13.7	35.9*	2.3
COC(=O)C1=C(C)N(c2ccccc2)C(=S)NC1c1ccccc1C(F)(F)F (stereo not drawn)	-8.0	-5.9	-1.9	1.7	-3.6	44.0*
CC(C)NC(=O)Nc1ccc2c(c1)CC(=O)N([C@@H](C)CO)C[C@H](C)[C@H](CN(C)Cc1ccc(-c3ccccc3)cc1)O2	x	x	x	x	-0.2	x
O=C(CCN1CCCCC1)NCC[C@@H]1CC[C@@H](NC(=O)Cc2cccnc2)[C@@H](CO)O1	x	x	x	x	-1.3	x
C[C@H](CO)N1C[C@H](C)[C@H](CN(C)C(=O)Nc2ccc(F)cc2)Oc2ccc(NS(=O)(=O)c3ccc(Cl)cc3)cc2CC1=O	x	x	x	x	-0.6	x
C[C@H](CO)N1C[C@H](C)[C@H](CN(C)S(=O)(=O)c2cn(C)cn2)Oc2c(NC(=O)c3cnccn3)cccc2C1=O	x	x	x	x	-1.7	x
COc1ccc(-c2cnc3c(c2)C(=O)N([C@H](C)CO)C[C@@H](C)[C@@H](CN(C)S(C)(=O)=O)O3)cc1	x	x	x	x	1.6	x
Cn1cnc(CCNC(=O)C[C@@H]2CC[C@@H]3[C@H](COC[C@@H](O)CN3C(=O)Nc3ccc(F)cc3)O2)c1	x	x	x	x	0.4	x
O=C(CSc1nc2ccccc2c(=O)[nH]1)c1ccc(O)cc1O	1.6	0.4	4.8	0.3	3.0	-2.4
CC(C)OC(=O)CSc1nc2ccccc2s1	3.8	2.5	9.9	-1.6	x	23.2*
O=C(Nc1ccccc1N1CCOCC1)c1cnccn1	4.0	4.1	-1.7	1.3	x	37.3*
CCOC(=O)Cc1csc(NC(=O)CSc2nnc3ccccn23)n1	-5.9	-0.6	-9.1	-3.5	-1.5	32.5*
Cc1nc2c(nc1C)C(=O)c1ccccc1C2=O	6.2	2.3	-11.0	48.4	35.9*	-1.3
CCNc1ccc([N+](=O)[O-])cc1	-2.1	2.6	-1.5	5.9	0.6	41.3*
CNC(=O)C[C@H]1CC[C@@H]2[C@@H](COc3ccc(NC(=O)c4cccc(OC)c4)cc3C(=O)N2C)O1	x	x	x	x	-0.5	x
Nc1nc(SCc2ccc(Br)cc2)[nH]c(=O)c1-c1ccccc1	-5.6	0.4	8.1	-0.5	-0.6	28.5*
COc1ccc(C[C@H]2CCn3cc(nn3)COC[C@H](c3ccccc3)NC2=O)cc1	x	x	x	x	-3.0	x
C#CCN1C(=O)S/C(=C\c2ccc(-c3ccc(C(=O)O)cc3C)o2)C1=O	2.0	8.8	12.5	11.9	58.2*	40.9*
COc1ccc(C#Cc2ccc3c(c2)O[C@H](CN(C)C(=O)CN2CCOCC2)[C@H](C)CN([C@@H](C)CO)S3(=O)=O)cc1	x	x	x	x	-0.9	x
Cc1ccc(NC(=O)[C@H](Cc2ccccc2)NC(=O)[C@@H]2Cc3ccccc3CN2)c(C)c1	4.1	1.5	12.6	-0.8	-7.0	26.6*
